Assay outcomes (PubChem)
Only some compounds are listed: those with a hit (about 3.5% of all), similar ones and a draw of the others.
RGS4 pot: RGS4 potentiators or activators, primary screen, cell-based, HEK293 M3R inducible RGS4, calcium flux | B-score at 10 µM | carbachol calcium flux Fluo4; stronger effect = lower value | 0.92% of 310,000 active;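 active means B-score of the integrated calcium signal more than 4 SD below the library mean, with starting fluorescence not abnormally high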;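 further: negative B-score means reduced calcium response which marks RGS4 activation or potentiation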
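Also added: carbachol at ECmax as muscarinic agonist stimulus; Assay system: HEK293 cells with stable M3R and inducible RGS4; Timing: overnight RGS4 induction, 30 min dye load 37 °C, 20 min compound RT; Measured by: Fluo4-AM (2 µM) calcium-flux fluorescence, kinetic read.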
RGS4 inh: RGS4 inhibitors, primary screen, cell-based, HEK293 M3R inducible RGS4, calcium flux | 0.45% of 310,000 active | Fluo-4 calcium flux; stronger effect = higher value; triggered by carbachol at its EC20 | AID 463165, 2010 | B-score at 10 µM;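 active means B-score, a plate-corrected calcium signal, over three deviations above library mean, with baseline fluorescence within five deviations of library mean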;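 further: RGS4 expression induced by doxycycline in cells with stable M3 receptor; B-score is computed from the integrated fluorescence ratio over baseline after carbachol; higher B-score means a larger calcium signal and so more RGS4 inhibition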
Target sequence (P49798 whole entry, looked up): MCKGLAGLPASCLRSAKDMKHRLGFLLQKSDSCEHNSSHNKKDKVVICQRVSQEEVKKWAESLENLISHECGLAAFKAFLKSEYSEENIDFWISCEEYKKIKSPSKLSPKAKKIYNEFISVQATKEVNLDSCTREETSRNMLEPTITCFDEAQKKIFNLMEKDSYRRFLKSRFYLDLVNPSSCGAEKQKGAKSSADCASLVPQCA
MrgX1 antagonist: antagonists of human MrgX1 receptor, primary screen, HEK293 cells, Fluo-4 calcium flux; Mas-related G-protein coupled receptor member X1 (Homo sapiens), Q96LB2; BAM8-22 antagonism; stronger effect = lower value; B-score at 10 µM; 1.3% of 310,000 active;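 active means calcium-response B-score plate-corrected more than 3 library SD below zero, starting fluorescence within 5 deviations, no agonist response on first addition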;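 further: peak minus trough fluorescence over baseline after final BAM8-22 challenge near maximal dose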
Target sequence (Q96LB2 whole entry, looked up): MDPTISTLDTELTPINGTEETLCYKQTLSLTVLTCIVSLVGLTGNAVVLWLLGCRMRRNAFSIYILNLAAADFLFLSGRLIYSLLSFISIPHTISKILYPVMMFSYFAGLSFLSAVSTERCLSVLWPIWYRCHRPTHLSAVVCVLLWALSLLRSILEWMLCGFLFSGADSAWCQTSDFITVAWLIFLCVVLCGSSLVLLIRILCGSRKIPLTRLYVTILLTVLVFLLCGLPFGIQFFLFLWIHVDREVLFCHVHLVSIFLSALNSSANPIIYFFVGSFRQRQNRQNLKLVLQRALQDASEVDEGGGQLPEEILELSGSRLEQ
MrgX1 ag: agonists of human MrgX1 receptor, primary screen, HEK293 cells, Fluo-4 calcium flux; Mas-related G-protein coupled receptor member X1 (Homo sapiens), Q96LB2; Fluo-4 calcium fluorescence, agonist mode; stronger effect = higher value; B-score at 10 µM; 0.44% of 310,000 active;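 active means calcium response B-score plate-corrected fluorescence ratio at least 3 library SD, with starting fluorescence B-score inside 5 SD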
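Test system: HEK293 cells stably expressing human MrgX1 receptor; Input: fifteen thousand cells per well; Dosing: compound delivered in addition one of three; Schedule: overnight seeding, then 1 h dark dye loading; Technique: Fluo-4 NW calcium fluorescence; Measure: B-scored fluorescence response ratio; Controls: positive and negative controls per plate.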
MrgX1 allo act: positive allosteric modulators of MrgX1, primary screen, HEK293 cells, Fluo-4 calcium flux | AID 588675, 2011 | FDSS; stronger effect = higher value | Mas-related G-protein coupled receptor member X1 (Homo sapiens), Q96LB2 | 0.63% of 310,000 active | B-score at 10 µM;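 active means plate-corrected calcium response at least 3 library SD above typical, normal starting fluorescence, not activating the receptor alone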;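 further: compound read alongside a low EC10 to EC30 dose of BAM8-22 agonist; peak minus trough fluorescence over baseline measured at the second addition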
An asterisk follows results filed as active; i = inactive; · = not tested or not shown.

SMILES | RGS4 pot | RGS4 inh | MrgX1 antagonist | MrgX1 ag | MrgX1 allo act
CC1(C)Cc2ccccc2C(N)=C1C#N | i | i | i | i | i
N#CC1=C(N)n2c(s/c(=C\c3cccs3)c2=O)=C(C#N)C1c1cccs1 (stereo not given) | i | i | -7.37* | i | i
c1ccc(-c2ccc(OCCCNC3CCCC3)cc2)cc1 | i | i | i | i | i
Cc1ccccc1OCc1nnc(SCC(=O)Nc2ccc(N3CCOCC3)cc2)n1C | i | i | i | i | i
C/C(Cl)=C/Cn1c(N2CCCC2)nc2c1c(=O)[nH]c(=O)n2C | i | i | i | i | i
Oc1ccc(Cl)cc1/C=C/c1ccc2cccc(O)c2n1 | i | i | · | · | ·
Cc1ncc(CO)c2c1Oc1nc(-c3ccccc3)nc(SCC(=O)N(C)c3ccccc3)c1C2 | -8.12* | i | i | i | 10.1*
COc1cc([N+](=O)[O-])ccc1NC(=O)CSc1nnc(C)c(C)n1 | i | i | i | i | i
CCN1/C(=C/c2cccc[n+]2C)Sc2ccc(OC)cc21 | -7.52* | i | -6.05* | i | i
CN(CC(=O)Nc1ccccc1Cl)C(=O)c1cc(-c2cccs2)nn1-c1ccccc1 | i | i | i | i | i
Cc1cccc(CSc2nc3c(c(-c4cccs4)c2C#N)CN(C)CC3)c1 | i | i | i | i | 8.74*
Cc1cccc(N2CCN(S(=O)(=O)c3ccc(-c4ccc(=O)[nH]n4)o3)CC2)c1C | i | i | i | i | i
COc1ccccc1-c1nnn(CC#N)n1 | i | i | -7.54* | i | i
CCCCn1c(N)c(N(CC(C)C)C(=O)CSc2ccccc2C)c(=O)[nH]c1=O | i | i | i | i | i
c1ccc2c(c1)[nH]c1c(N3CCC4(CC3)OCCO4)ncnc12 | i | i | i | i | i
CC(C)C1C(C#N)=C(N)Oc2n[nH]c(C(C)(C)C)c21 (stereo not given) | · | · | i | i | i
CC(=O)OCC1=C(C(=O)O)N2C(=O)C(NC(=O)C(C)Cn3nc(C)c(Cl)c3C)C2SC1 (stereo not given) | -7.08* | i | i | i | i
CCCn1c(C(C)NS(=O)(=O)c2ccccc2)n[nH]c1=S (stereo not given) | i | i | i | i | i
Cc1cc(C)c(C(N)=O)c(Nc2cccc(Cl)c2C)n1 | i | i | i | i | i
COC1=C(c2ccccc2)C(=O)c2ccccc2C1=O | i | i | i | i | 7.24*
COc1cc(NC(=O)c2cc3cccc(OC)c3o2)cc(C(=O)Nc2cccc(C(F)(F)F)c2)c1 | -8.21* | i | -5.18* | i | i
OCC[C@H]1C[C@H](O)[C@@H](O)[C@]2(CCCc3ccccc3O2)O1 | · | · | i | i | i
COc1ccc(Sc2ccccc2CN(C)C)cc1OC | i | i | i | i | i
NC(=S)NN=C1C2CC3CC(C2)CC1C3 | i | i | i | i | 8.59*
CC(=O)NC(Cc1ccc(F)cc1)C(=O)NC1CCN(C(=O)Nc2cccc(C)c2)CC1 (stereo not given) | i | i | i | i | i
SMILES | RGS4 pot | RGS4 inh | MrgX1 antagonist | MrgX1 ag | MrgX1 allo act
CC(=O)N1CCN(C(=O)c2ccc(OC3CCN(CCc4ccccc4)CC3)cc2)CC1 | i | i | i | i | i
COc1ccc(/C=N/Nc2nnc(Cc3ccccc3)c(=O)[nH]2)cc1 | i | i | i | 27.8* | i
CCO[C@H]1OC(C(=O)N2CCN(Cc3ccc4c(c3)OCO4)CC2)=C[C@@H](C2CC2)[C@@H]1CCCO | i | i | i | i | i
CCN1CCN(CCNC(=O)c2ccc(/C=C3/Sc4ccccc4N(Cc4ccccc4C)C3=O)cc2)CC1 | -8.42* | i | · | · | ·
CCOC(=O)c1cc(C#N)c(Oc2ccc(F)cc2)nc1-c1ccccc1 | i | i | i | i | i
CC(/C=N/NC(=O)c1ccc(Cn2cc([N+](=O)[O-])cn2)o1)=C\c1ccccc1 | i | i | -5.35* | i | i
Cc1c(CC(=O)O)c(=O)oc2c(C)c(OCc3ccccc3)ccc12 | i | i | i | i | i
CCC(O)(CCN1CCCCC1)c1ccccc1 (stereo not given) | -7.01* | i | i | i | i
Cc1ccc(-c2cc(C(=O)Nc3cccnc3)c3ccccc3n2)o1 | i | i | i | i | i
O=C1NC2(CCCCCC2)Oc2ccccc21 | i | i | i | i | i
CCOc1ccc(C2=C/C(=C/c3cccnc3)C(=O)O2)cc1 | i | i | i | i | 27.6*
CCNC(=S)N/N=C(\C)c1ccc(Cl)s1 | -7.13* | i | i | i | i
CC(C)On1c(SC(C)C)nc2ccccc2c1=O | i | i | i | i | i
COc1ccc(OC)c(-c2cc(C(=O)N3CCN(c4ncccn4)CC3)c3ccccc3n2)c1 | -7.12* | i | i | i | i
c1ccc(CNc2ncnc3c2cnn3-c2ccccc2)cc1 | i | i | i | i | i
O=C(COc1ccc(/C=C\[N+](=O)[O-])cc1)N1CCOCC1 | i | i | i | 34.9* | i
CCNc1nc(CN2CCCCC2)nc2scc(-c3ccccc3)c12 | -7.15* | i | i | i | i
CCOP(=O)(OCC)C(NC(=O)Nc1ccccc1)c1ccccc1 (stereo not given) | i | i | -4.78* | i | i
Fc1ccccc1CN1CCCCCCC1 | i | i | i | i | i
Cc1cccc(C)c1NCC(=O)N1CCN(Cc2ccccc2)CC1 | i | i | i | i | i
CC(C)(C)NC(=S)N/N=C\c1ccc(-c2ccc([N+](=O)[O-])cc2)o1 | i | i | i | 28.3* | i
